# Screens: PubChem BioAssay, SRMLSC
# HCT116 bCat-KO: beta-catenin-lacking colon tumor cell growth suppression; HCT116 beta-catenin knockout viability, CellTiter-Glo, 60 h; stronger effect = lower value; hit rate 1.5% among 140,000; viability, % at 10 µM;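 active = viability at or under a set limit, the compound median less 4 SD, cut at about 6% in these data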
# H69AR inhibit: growth inhibitors of human H69AR lung tumor cells; H69AR lung tumor viability, ATP luminescence, 72 h; stronger effect = lower value; viability, % at 10 µM; hit rate 6% among 85,000;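 active = viability at or below 40%; inactive = viability above 40%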;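 also: multidrug resistant small cell line overexpressing MRP-1 efflux transporter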
# HCT116 PTEN-null: growth suppressors of cells with PTEN tumor suppressor deletion | HCT116 PTEN-null viability, CellTiter-Glo, 60 h; stronger effect = lower value | viability, % at 10 µM | hit rate 1.2% among 140,000;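 active = viability at or below a set limit, 4 SD under the median of all tested compounds, cut at about 3.7% in these data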;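 also: PTEN knockout HCT116 line with beta catenin targeted HCT116 as companion control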
# HUVEC inhibit: human endothelial cell proliferation inhibition | HUVEC proliferation, CellTiter-Glo luminescence, 72 h; stronger effect = lower value | viability, % at 10 µM (by protocol) | hit rate 1.1% among 86,000;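 active = viability at or below 30%; inactive = viability above 30%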
# Fibroblast inh: blocks proliferation of human lung fibroblasts | viability, % at 10 µM | hit rate 1.1% among 85,000 | LL 47 human lung fibroblast viability, ATP luminescence; stronger effect = lower value | AID 719;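 active = viability at or below 50% in the single dose screen; inactive = viability above 50%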;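 also: compound exposure lasted 72 h before the ATP readout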
#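 Test system: LL 47 human lung fibroblasts / Quantity: 1,150 cells in each well / Medium: IMEM growth medium with 15% fetal bovine serum / Incubation: 72 h compound exposure at 37 °C after overnight plating / Detection: CellTiter-Glo luminescence measuring cellular ATP / Read-out: % viability versus median cells-only luminescence / Benchmarks: cell-only wells, no compound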
# A number is an active result; n = inactive; x = not tested or not shown. The entries come from a sample that favours hits as a whole.
SMILES,HCT116 bCat-KO,H69AR inhibit,HCT116 PTEN-null,HUVEC inhibit,Fibroblast inh
O=C(CNC(=O)c1ccccc1Cl)N/N=C/c1ccc([N+](=O)[O-])s1,n,x,n,x,x
CCCCSc1nc(SCC(=O)NCc2ccco2)c2c3c(sc2n1)COC(C)(CC)C3 (stereo not drawn),n,x,n,x,x
CCN(CC)S(=O)(=O)c1ccc2nnn(OCC(=O)Nc3cccc(C#N)c3)c2c1,n,5.3,n,n,n
CCOC(=O)N1CCC(n2c(=S)[nH]c3cc(OC)c(OC)cc3c2=O)CC1,n,34,n,n,n
CCOC(=O)c1c(C)c(C(=O)Nc2ccccc2)c(C)n1CC,n,n,n,n,n
N#Cc1ccc2ccn(CC(=O)NCc3ccccc3)c2c1,n,36,n,n,n
Cc1ccc(C(C[N+](=O)[O-])c2c(-c3ccccc3O)[nH][nH]c2=O)cc1 (stereo not drawn),3.5,x,3.6,x,x
O=C(Cc1ccccc1)NCC(=O)OCC(=O)c1cccs1,n,x,n,x,x
Nc1nc(Nc2cccc3ccccc23)nc(C2CCCC2=O)n1 (stereo not drawn),n,0.8,n,14.8,n
CCOc1ccc(N2C(=O)CC(Sc3ncccn3)C2=O)cc1 (stereo not drawn),n,n,n,n,n
CCCN(CCC)C(=O)CSc1nc2ccccc2c(=O)n1C1CCCC1,n,31,n,n,n
COc1ccc(S(=O)(=O)N2CCN(CC(=O)Nc3ccc(C)c(F)c3)CC2)cc1,n,4.9,n,n,n
CC(C)(C)C(=O)NC(NC(=O)C(C)(C)C)c1ccc([N+](=O)[O-])cc1,n,x,n,x,x
Cc1cc(C)n(-c2nc(NCC(C)O)c3c4c(sc3n2)CCCC4)n1 (stereo not drawn),n,n,n,n,n
Cc1ccccc1OCCSc1nnc(-c2cccnc2)n1N,n,x,n,x,x
CCCCc1nc2sc3c(SCC(=O)NCc4ccco4)ncnc3c2c2c1CCC2,n,32,n,n,47
CC(C)COc1ccc(C(=O)Nc2ccc(NC(=O)c3ccco3)c(Cl)c2)cc1,n,6.7,n,n,n
Cc1ccccc1OCC(=O)N1N=C(c2cccnc2)CC1(O)C(F)(F)F (stereo not drawn),n,x,n,x,x
O=C(CSc1nnc(-c2cccs2)n1-c1ccccc1)Nc1ccccc1,n,n,n,n,41.5
C=CCCCCCCCCC(=O)NN,n,x,n,x,x
O=C(Nc1nnc(-c2ccc(Cl)cc2)o1)c1nc2ccccc2s1,n,16.6,n,n,n
COc1cccc(N=Nc2c(N)[nH]n3c(=O)cc(-c4ccccc4)nc23)c1,3.1,x,n,x,x
CCOC(=O)N1CCN(c2c(NCc3cccs3)c(=O)c2=O)CC1,n,31.0,n,n,n
Cc1ccc(Cn2c(SCC(=O)Nc3cc(C)on3)nc3ccccc3c2=O)cc1,n,17,n,n,36
COC(=O)c1ccc(C(=O)OC)c(NC(=O)CN2CCN(c3ccc(OC)cc3)CC2)c1,n,n,n,n,n
SMILES,HCT116 bCat-KO,H69AR inhibit,HCT116 PTEN-null,HUVEC inhibit,Fibroblast inh
CC(=O)Nc1cccc(C(=O)/C=C/c2ccco2)c1,n,x,n,x,x
COc1ccc(OC)c2sc(N3CCCCC3)nc12,n,n,n,n,46
COc1ccc(-c2nnn(CC(=O)NCc3ccccc3)n2)cc1OC,n,n,n,n,n
COc1ccc(CNC(=O)C2CC(c3cccc(OC)c3)=NO2)cc1 (stereo not drawn),n,n,n,n,n
COc1ccc(OC)c(C(=O)c2ccc(C(=O)N3CCCCC3)cc2)c1,n,n,n,n,n
CCCCCn1nc(C)c2c(C)cc(=O)[nH]c21,n,n,n,n,n
CCc1ccc2[nH]c(=O)c(CN(Cc3ccc4c(c3)OCO4)Cc3nnnn3C3CCCC3)cc2c1,n,4.8,n,n,n
O=S(=O)(/N=C(/Sc1ccccc1)c1ccccc1)c1ccccc1,n,26.4,n,n,n
O=C(CSc1nc2ccc(NC(=O)CSc3nnnn3Cc3ccccc3)cc2s1)Nc1ccccc1,n,n,n,n,n
O=C(NN1CCOCC1)C12CC3CC(CC(C3)C1)C2,n,x,n,x,x
COc1cccc(C2C3=C(CC(C)(C)CC3=O)Nc3cc4c(cc32)OCO4)c1 (stereo not drawn),n,32.2,n,n,n
CCCCn1nnnc1NCc1ccc(C)s1,n,n,n,n,n
COC(=O)c1ccc(CSc2nc(-c3ccc(OC)cc3)nc3c2c(=O)n(C)c(=O)n3C)o1,x,n,x,n,n
Cc1ccccc1-c1noc(-c2ccc(O)cc2)n1,n,15,n,n,n
CCCCNS(=O)(=O)c1ccc2nc(-c3cccnc3)cc(C(=O)NC3CC3)c2c1,0.3,x,0.4,x,x
Clc1cccc(Cl)c1COn1nnc2ccccc21,n,35.1,n,n,n
Brc1ccc2ncnc(NCc3ccco3)c2c1,n,n,n,n,n
Cc1cc(/C=N/n2cnnc2)c(C)n1-c1cc(Cl)ccc1Cl,n,n,n,n,n
O=C(C1CCCCC1)N1CCC(c2nc3c(nnn3Cc3ccccc3Cl)c(=O)[nH]2)CC1,x,39,x,n,n
Cc1ccc(N=Nc2c(N)[nH]n3c(=O)cc(-c4ccccc4)nc23)cc1,n,x,n,x,x
COC(=O)c1cc(NC(=O)c2cccc(C(F)(F)F)c2)c(=O)oc1C/C=N/OCc1cccc(Cl)c1Cl,n,13,n,n,n
Cc1cc(NC(=O)CN2CCC(n3nnc4cc(C(F)(F)F)ccc43)CC2)no1,n,n,n,n,n
C/C(=N\NC(=O)CCCNc1ccc(C)cc1)c1ccccn1,5.8,x,n,x,x
Clc1ccc(-c2nnc(CNC3CC3)o2)cc1,n,x,n,x,x
COc1cc(CNCCc2c[nH]c3ccccc23)ccc1OCc1ccccc1F,1.4,x,1.6,x,x
SMILES,HCT116 bCat-KO,H69AR inhibit,HCT116 PTEN-null,HUVEC inhibit,Fibroblast inh
O=c1c2ccccc2nc(/C=C/c2ccc([N+](=O)[O-])cc2)n1CCCO,n,x,n,x,x
O=C(NCc1ccccc1Cl)c1cccc(C(F)(F)F)c1,n,x,n,x,x
O=C(Nc1nnc(-c2ccccc2)o1)c1nc2ccccc2s1,x,29,x,n,n
COc1ccc(-c2nnc(NC(=O)c3cc(Cl)ccc3Cl)o2)cc1,n,30,n,n,n
Cc1ccc(S(=O)(=O)Cc2ccc(C(=O)N3CCCC3)o2)cc1,n,n,n,n,n
O=C(Nc1ccccc1C(F)(F)F)N1CCN(C(c2ccccc2)c2ccccc2)CC1,n,31,n,n,n
CCn1c(-c2cc3c(C(F)(F)F)nn(C)c3s2)n[nH]c1=S,n,x,n,x,x
COc1ccc(C2Oc3ccccc3C3=C2C(c2cccs2)n2ncnc2N3)cc1 (stereo not drawn),n,18.1,n,n,46.0
O=C(Nc1ccc(Cl)c(C(F)(F)F)c1)NC1CC2CCCC(C1)N2C1CC1 (stereo not drawn),x,34,x,12,n
N#Cc1c(-c2cccc(F)c2)cc(-c2ccccc2)nc1Br,n,x,n,x,x
